Legend:
[1] = target: T1, Kinesin-like protein KIF3C (Homo sapiens) (UniProt O14782); experiment: Inhibition of porcine brain microtubule-stimulated human recombinant GST-tagged KIF3C ATPase activity at 15 uM by microplate reader in presence of Mg2+ ATP relative to control
T1 sequence (whole entry): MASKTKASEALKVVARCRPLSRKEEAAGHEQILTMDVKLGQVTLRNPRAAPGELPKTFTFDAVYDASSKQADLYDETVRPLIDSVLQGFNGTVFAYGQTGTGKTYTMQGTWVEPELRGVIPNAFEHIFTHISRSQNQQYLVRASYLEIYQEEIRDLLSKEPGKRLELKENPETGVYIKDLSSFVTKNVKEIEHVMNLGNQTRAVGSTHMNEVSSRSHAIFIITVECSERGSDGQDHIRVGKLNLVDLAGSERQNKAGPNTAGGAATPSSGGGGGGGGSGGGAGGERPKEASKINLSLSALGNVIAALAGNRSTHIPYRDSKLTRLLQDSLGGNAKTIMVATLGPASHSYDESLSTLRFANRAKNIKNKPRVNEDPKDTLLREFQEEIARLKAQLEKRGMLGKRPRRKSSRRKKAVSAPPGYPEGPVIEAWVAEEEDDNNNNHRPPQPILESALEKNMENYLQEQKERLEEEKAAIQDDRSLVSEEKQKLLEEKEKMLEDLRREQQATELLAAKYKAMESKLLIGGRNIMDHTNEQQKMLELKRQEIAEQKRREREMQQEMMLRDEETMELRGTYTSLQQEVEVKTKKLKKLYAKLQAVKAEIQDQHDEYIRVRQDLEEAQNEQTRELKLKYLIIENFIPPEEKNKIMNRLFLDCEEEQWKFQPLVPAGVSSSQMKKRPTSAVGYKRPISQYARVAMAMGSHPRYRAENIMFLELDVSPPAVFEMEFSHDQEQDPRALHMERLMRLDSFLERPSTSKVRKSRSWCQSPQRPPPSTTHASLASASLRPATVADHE
Method in brief: (§1)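 Each kinesin motor domain was tested against MT-stimulated ATPase at 22 °C in triplicate, with compounds at 15 µM. Buffer was 7.5 mM PIPES-NaOH pH 7.0 with MgCl2, Taxol, ELIPA reagents and 1.25 mg/mL MTs. Reactions were started with 1 mM Mg2+ATP and read kinetically at 360 nm. Monastrol and AMP-PNP (1 mM) were the controls.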

[2] = target: Centromere-associated protein E (Homo sapiens) (UniProt Q02224); experiment: Inhibition of porcine brain microtubule-stimulated human recombinant GST-tagged CENP-E ATPase activity at 15 uM by microplate reader in presence of Mg2+ ATP relative to control; method in brief: as §1
[3] = target: T2, Kinesin-like protein KIF23 (Homo sapiens) (UniProt Q02241); experiment: Inhibition of porcine brain microtubule-stimulated human recombinant GST-tagged MKLP1 ATPase activity at 15 uM by microplate reader in presence of Mg2+ ATP relative to control; method in brief: as §1
T2 sequence (whole entry): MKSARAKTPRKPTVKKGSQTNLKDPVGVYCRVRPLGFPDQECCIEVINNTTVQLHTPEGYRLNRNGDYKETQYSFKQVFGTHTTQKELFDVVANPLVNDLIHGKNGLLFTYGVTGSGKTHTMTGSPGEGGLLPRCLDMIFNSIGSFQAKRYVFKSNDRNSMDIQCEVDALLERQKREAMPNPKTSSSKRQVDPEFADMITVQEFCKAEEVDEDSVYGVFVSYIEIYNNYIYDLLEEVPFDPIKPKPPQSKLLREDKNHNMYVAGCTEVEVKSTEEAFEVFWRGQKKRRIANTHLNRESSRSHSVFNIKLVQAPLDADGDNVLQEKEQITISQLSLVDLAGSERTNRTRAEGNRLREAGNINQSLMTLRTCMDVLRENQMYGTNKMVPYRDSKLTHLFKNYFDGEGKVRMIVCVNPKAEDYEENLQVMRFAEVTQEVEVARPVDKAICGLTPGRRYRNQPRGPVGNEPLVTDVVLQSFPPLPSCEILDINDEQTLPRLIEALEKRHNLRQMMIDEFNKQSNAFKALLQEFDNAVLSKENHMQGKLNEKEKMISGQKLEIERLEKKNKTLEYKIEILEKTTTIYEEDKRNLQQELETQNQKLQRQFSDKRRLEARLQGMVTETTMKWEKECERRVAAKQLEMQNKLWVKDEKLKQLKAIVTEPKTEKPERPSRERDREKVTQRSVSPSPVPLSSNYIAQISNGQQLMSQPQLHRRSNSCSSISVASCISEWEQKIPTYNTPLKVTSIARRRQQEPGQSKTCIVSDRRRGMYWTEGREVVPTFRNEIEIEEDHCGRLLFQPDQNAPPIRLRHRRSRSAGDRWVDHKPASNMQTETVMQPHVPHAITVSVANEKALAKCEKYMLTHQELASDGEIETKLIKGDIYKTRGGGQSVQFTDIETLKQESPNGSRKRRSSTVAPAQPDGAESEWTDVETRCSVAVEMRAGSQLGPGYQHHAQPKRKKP

[4] = target: T3, Kinesin-like protein KIFC3 (Homo sapiens) (UniProt Q9BVG8); experiment: Inhibition of porcine brain microtubule-stimulated human recombinant GST-tagged KIFC3 ATPase activity at 15 uM by microplate reader in presence of Mg2+ ATP relative to control; method in brief: as §1
T3 sequence (whole entry): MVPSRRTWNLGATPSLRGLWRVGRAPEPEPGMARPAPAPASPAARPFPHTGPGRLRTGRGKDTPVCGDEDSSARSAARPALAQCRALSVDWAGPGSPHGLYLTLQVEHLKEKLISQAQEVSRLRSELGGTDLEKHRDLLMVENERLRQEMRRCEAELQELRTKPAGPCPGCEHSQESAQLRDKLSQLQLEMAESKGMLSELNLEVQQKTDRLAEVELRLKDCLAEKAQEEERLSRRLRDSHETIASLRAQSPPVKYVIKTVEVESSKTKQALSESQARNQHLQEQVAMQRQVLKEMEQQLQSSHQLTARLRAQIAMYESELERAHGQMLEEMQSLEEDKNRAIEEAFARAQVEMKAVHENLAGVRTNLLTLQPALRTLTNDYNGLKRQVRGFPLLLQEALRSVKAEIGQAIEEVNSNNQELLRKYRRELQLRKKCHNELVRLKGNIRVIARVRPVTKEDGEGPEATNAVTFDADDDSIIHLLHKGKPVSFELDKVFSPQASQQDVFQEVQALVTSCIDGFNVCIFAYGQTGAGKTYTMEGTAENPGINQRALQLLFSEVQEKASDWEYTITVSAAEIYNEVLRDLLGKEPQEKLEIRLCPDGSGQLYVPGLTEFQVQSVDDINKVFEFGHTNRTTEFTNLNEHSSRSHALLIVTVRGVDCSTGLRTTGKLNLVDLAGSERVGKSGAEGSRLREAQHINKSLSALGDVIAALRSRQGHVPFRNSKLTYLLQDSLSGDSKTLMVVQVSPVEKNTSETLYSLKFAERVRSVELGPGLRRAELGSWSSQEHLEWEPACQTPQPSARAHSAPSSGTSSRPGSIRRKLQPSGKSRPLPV

Measured: inhibition

Centromere-associated protein E (Homo sapiens), sequence (Q02224 whole entry): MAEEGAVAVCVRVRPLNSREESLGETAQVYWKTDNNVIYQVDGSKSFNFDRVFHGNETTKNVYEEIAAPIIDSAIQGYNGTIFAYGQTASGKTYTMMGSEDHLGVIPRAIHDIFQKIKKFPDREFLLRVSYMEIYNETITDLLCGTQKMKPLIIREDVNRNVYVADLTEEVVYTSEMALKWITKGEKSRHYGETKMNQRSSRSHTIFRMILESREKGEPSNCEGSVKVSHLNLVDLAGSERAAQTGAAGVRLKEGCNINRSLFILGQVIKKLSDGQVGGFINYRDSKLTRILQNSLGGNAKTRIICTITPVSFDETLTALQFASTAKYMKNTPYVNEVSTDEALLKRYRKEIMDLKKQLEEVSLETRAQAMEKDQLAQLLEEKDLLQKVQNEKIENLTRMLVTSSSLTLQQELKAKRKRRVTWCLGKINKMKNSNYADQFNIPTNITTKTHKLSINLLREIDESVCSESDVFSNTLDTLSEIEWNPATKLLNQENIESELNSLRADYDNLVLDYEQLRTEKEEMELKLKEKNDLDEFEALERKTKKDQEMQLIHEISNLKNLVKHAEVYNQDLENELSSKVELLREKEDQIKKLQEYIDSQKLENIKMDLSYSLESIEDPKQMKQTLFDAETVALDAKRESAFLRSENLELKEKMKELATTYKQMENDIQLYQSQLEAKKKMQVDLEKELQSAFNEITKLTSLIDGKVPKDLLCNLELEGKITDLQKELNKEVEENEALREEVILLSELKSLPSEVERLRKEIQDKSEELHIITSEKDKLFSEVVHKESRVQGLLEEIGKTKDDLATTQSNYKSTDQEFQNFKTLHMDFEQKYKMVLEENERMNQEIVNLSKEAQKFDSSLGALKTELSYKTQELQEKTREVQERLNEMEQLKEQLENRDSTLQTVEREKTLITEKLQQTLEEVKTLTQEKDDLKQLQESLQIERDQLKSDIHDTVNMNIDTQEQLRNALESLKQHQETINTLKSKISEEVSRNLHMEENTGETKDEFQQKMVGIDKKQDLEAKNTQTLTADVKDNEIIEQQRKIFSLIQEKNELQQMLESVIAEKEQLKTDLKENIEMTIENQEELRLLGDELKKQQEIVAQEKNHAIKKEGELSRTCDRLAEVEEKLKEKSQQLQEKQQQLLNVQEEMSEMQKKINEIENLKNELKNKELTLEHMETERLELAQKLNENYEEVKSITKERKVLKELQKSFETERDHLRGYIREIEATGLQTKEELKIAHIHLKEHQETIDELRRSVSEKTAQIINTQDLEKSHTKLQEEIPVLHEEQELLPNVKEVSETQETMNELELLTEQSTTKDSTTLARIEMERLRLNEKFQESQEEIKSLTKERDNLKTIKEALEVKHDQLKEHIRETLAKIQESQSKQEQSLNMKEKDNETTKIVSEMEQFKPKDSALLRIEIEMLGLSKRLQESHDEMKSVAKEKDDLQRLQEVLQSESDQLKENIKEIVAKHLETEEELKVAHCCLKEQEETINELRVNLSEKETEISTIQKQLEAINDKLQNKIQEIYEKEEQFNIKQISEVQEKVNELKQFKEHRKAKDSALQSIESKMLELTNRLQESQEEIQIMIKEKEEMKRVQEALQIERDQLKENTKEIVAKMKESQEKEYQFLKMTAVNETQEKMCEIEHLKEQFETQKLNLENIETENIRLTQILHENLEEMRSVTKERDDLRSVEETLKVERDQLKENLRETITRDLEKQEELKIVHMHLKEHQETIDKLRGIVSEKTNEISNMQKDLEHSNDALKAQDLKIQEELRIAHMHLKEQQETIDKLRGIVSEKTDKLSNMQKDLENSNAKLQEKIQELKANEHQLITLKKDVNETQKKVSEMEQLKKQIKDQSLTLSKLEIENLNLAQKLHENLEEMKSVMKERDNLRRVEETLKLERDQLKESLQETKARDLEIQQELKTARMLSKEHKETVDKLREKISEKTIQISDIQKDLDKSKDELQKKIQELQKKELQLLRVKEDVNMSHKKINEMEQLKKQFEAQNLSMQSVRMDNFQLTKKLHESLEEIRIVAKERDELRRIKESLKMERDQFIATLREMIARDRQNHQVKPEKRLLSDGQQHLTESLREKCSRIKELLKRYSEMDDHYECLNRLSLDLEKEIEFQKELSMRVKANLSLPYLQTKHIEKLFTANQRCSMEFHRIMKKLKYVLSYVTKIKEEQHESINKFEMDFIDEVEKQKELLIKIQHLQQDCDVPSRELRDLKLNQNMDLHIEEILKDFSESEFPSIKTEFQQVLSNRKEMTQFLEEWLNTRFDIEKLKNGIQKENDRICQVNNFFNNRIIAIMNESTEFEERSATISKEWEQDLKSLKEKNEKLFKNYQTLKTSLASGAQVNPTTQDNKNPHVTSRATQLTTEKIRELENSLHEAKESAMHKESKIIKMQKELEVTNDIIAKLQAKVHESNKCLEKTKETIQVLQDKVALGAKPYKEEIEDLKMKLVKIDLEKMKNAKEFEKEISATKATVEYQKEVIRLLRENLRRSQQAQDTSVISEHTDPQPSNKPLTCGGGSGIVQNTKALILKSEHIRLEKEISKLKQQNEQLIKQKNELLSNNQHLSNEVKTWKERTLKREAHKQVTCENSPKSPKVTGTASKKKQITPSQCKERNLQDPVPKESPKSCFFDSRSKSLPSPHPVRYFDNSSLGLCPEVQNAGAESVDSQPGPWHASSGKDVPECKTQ

CCOC(=O)C1=C(C)NC(=S)NC1c1cccc(O)c1 (centres undefined)
< 20%: all assays above

COc1ccc2c(/C(C#N)=C/c3cccnc3)c[nH]c2c1
< 20%: all assays above

N#C/C(=C\c1cccnc1)c1c[nH]c2ccc(OCc3ccccc3)cc12
< 20%: all assays above

COc1ccc2[nH]cc(/C(C#N)=C/c3cccnc3)c2c1
< 20%: all assays above

N#C/C(=C\c1ccc2c(c1)OCO2)c1c[nH]c2ccccc12
< 20%: all assays above

COc1cccc2[nH]cc(/C(C#N)=C/c3cccnc3)c12
< 20%: all assays above

From ChEMBL document CHEMBL3751740, “New MKLP-2 inhibitors in the paprotrain series: Design, synthesis and biological evaluations” (Bioorg Med Chem, 2016)
